TRPN1 ag = zebrafish TRPN1 (NompC) channel agonism. HEK293 zebrafish TRPN1-YFP, Fluo-8 calcium fluorescence; 100% = response to 87 µM carbachol. activation, % at 3 µM. hit rate 0.18% among 220,000. AID 1424;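 active means activation above its plate's cutoff, the mean activation of test wells on that plate plus 3 SD, cut at about 19% in these data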;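 further: 0% = DMSO alone and 100% = 87 µM carbachol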
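Assay system: Zebrafish TRPN1-YFP in HEK293 cells | Incubation: Dye loading 1 h at 37 °C, then 30 min room temperature | Measured by: Kinetic Fluo-8 fluorescence, ex 470-495, em 515-575 nm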
TRPML3 ag = activates the human TRPML3 channel. Q8TDD5. HEK293 TRPML3-YFP, Fluo-8 calcium fluorescence; 100% = the carbachol control signal. activation, % at 3 µM. hit rate 0.29% among 220,000;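 active means activation above its plate's cutoff, the mean activation of the plate's test wells plus 3 SD, cut at about 12% in these data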;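 further: 0% = DMSO only wells and 100% = carbachol wells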
Target sequence (Q8TDD5 whole entry, looked up): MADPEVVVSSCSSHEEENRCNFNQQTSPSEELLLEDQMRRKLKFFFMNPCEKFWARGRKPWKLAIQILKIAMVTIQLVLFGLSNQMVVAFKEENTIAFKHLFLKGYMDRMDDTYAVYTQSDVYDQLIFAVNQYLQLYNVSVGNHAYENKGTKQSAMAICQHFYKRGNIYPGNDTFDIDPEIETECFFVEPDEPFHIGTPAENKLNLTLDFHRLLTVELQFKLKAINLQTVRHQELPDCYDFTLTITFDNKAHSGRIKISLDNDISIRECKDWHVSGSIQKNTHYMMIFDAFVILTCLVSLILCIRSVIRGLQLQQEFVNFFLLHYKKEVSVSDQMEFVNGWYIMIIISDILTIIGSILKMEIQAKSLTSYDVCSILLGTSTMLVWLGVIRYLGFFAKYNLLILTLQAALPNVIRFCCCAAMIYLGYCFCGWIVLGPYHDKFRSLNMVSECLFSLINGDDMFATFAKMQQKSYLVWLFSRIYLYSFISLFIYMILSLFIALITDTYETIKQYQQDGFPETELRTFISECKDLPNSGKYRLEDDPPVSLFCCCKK
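Material: TRPML3-YFP stable HEK293 cells | Dosing: One concentration, 3 µM nominal, 0.3% DMSO | Timing: 125 s total fluorescence read per well | Technique: Fluo-8 calcium dye fluorescence, ex 470-495, em 515-575 nm | Measure: Percent activation from peak-to-basal fluorescence ratio, scaled between DMSO and carbachol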
V1aR counter = counter-screen for oxytocin receptor agonists: human V1a receptor agonists; CHO-V1R cells, Fluo-8 calcium fluorescence, agonist mode; 0% DMSO, 100% 3 nM vasopressin; AID 2797; P37288; activation, % at 3 µM; hit rate 0.25% among 320,000;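 active means activation above the mean activation of all tested compounds plus 3 SD, per screening run, cut at about 20% in these data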;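 further: signal is peak over basal fluorescence ratio across a 100 second FLIPR read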
OXTR ag = human OXTR agonism. P30559. CHO-OTR cells, Fluo-8 calcium fluorescence; normalized: DMSO 0%, oxytocin 100%. activation, % at 3 µM. hit rate 0.32% among 320,000. AID 2435;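 active means activation above the mean of all tested compounds plus 3 SD, cutoff set per screening run, cut at about 20% in these data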;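 further: peak over basal fluorescence ratio from a 100 s FLIPR kinetic read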
OXTR potentiate = potentiates the human oxytocin receptor response | P30559 | hit rate 0.061% among 320,000 | activation, % at 3 µM | CHO-OTR cells, Fluo-8 calcium fluorescence, potentiator mode; 0% = oxytocin EC15, 100% = EC100;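 active means activation above that plate's cutoff, the mean activation of tested compounds plus 3 SD, cut at about 6.6% in these data, passing the limit was not always enough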;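 further: 100% uses oxytocin at 75 nM as the full agonist control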
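Assay system: CHO cell line stably expressing human OTR. Reagent: EC15 oxytocin agonist. Dosing: single dose, 3.0 µM nominal final compound concentration. Timing: compound 6 min at room temperature before oxytocin, 100 s read. Signal: kinetic Fluo-8 calcium fluorescence. Controls: oxytocin EC15 low and EC100 high.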
The depositor's hits bear a star. This is a sample that favours compounds with a hit; in the whole collection about 0.58% have one here.

For O=S(=O)(c1cnc(Cl)c(Cl)c1)N1CCc2ccccc21 the results were TRPN1 ag -2, TRPML3 ag 16*, V1aR counter -1, OXTR ag -3 and OXTR potentiate -5.
For O=C(CSc1nnc(-c2ccccc2F)o1)N1CCNC1=O the results were V1aR counter 1, OXTR ag 2 and OXTR potentiate -3.
For COc1ccc(OC(C)C(=O)Nc2ccc([N+](=O)[O-])cc2)cc1 (stereo unspecified) the results were TRPN1 ag 2, TRPML3 ag -1, V1aR counter 6, OXTR ag 3 and OXTR potentiate -15.
Screening CC1=Nc2ccccc2/C1=C/c1sc(=N)n(-c2nccs2)c1O returned TRPN1 ag 16, TRPML3 ag 8, V1aR counter 26*, OXTR ag 23* and OXTR potentiate -11.
`CCOC(=O)C1(CC2CCCCO2)CCN(Cc2cc3ccccc3[nH]2)CC1` (stereo unspecified) gave TRPN1 ag 30*, TRPML3 ag 24*, V1aR counter 28*, OXTR ag 31* and OXTR potentiate -20.
For CC(OC(=O)/C(C#N)=C/c1ccc(N(C)C)cc1)C(=O)N(C)c1ccccc1 (stereo unspecified) the results were V1aR counter 16, OXTR ag 11 and OXTR potentiate -21.
`N=C1/C(=C/c2coc3ccccc3c2=O)C(=O)N=C2SC(c3ccco3)=NN12` gave TRPN1 ag 15, TRPML3 ag 6, V1aR counter 5, OXTR ag 11 and OXTR potentiate 2.
Screening CC1=CC(=O)O[C@@H]1[C@@]1(C)C[C@H]2OC(=O)C[C@H]3[C@@H](C)C(=O)C(O)=C1[C@@]23CO returned V1aR counter 1, OXTR ag 1 and OXTR potentiate 3.
O=[N+]([O-])c1ccc(/C=C/C2=NN(c3ccccc3)C(c3ccco3)C2)cc1 (stereo unspecified) was read as TRPN1 ag 6, TRPML3 ag 2, V1aR counter 27*, OXTR ag 34* and OXTR potentiate -11.
`COC(=O)c1cc(NC(=S)NCc2ccc(Cl)cc2)cc(C(=O)OC)c1` gave TRPN1 ag 12, TRPML3 ag 2, V1aR counter 14, OXTR ag 17 and OXTR potentiate -10.
Screening CCCCNc1c2c3c(cccc3n(C)c1=O)C(=O)c1ccccc1-2 returned TRPN1 ag 81*, TRPML3 ag 46*, V1aR counter 134*, OXTR ag 134* and OXTR potentiate -8.
CCN1C(N(C)CCc2c[nH]c3ccccc23)=N[C@@H](c2cccc(C(F)(F)F)c2)C(C(=O)OC)=C1C was read as V1aR counter 7, OXTR ag 23* and OXTR potentiate -10.
COc1ccc(C(C)NC(=S)NCc2ccc(F)cc2)cc1 (stereo unspecified) was read as V1aR counter 9, OXTR ag 9 and OXTR potentiate -16.
FC(F)C(F)(F)c1cc(-c2ccc(Cl)cc2)n[nH]1 was read as TRPN1 ag 7, TRPML3 ag 3, V1aR counter 22*, OXTR ag 21* and OXTR potentiate -19.
For C[C@@H]1CN([C@H](C)CO)C(=O)c2cc(NC(=O)Nc3ccc(C(F)(F)F)cc3)ccc2O[C@H]1CN(C)S(=O)(=O)c1cccs1 the results were V1aR counter 2, OXTR ag 2 and OXTR potentiate -6.
`O=C1/C(=C\c2ccc(O)cc2)SC(=S)N1/N=C/c1ccc(O)cc1` gave TRPN1 ag 21*, TRPML3 ag 7, V1aR counter 22*, OXTR ag 24* and OXTR potentiate -10.
CC1CCN(C(=O)COC(=O)c2cccs2)CC1 was read as V1aR counter 1, OXTR ag 0 and OXTR potentiate -4.
`CCOc1ccc(NS(=O)(=O)c2ccc(C(=O)N3CCCCC3)cc2)cc1` gave V1aR counter 28*, OXTR ag 24* and OXTR potentiate -16.
For CCN(CC)c1ccc(C(=O)NNC(=O)CN2C(=O)NC(C)(c3ccccc3)C2=O)cc1 (stereo unspecified) the results were V1aR counter 1, OXTR ag 1 and OXTR potentiate -2.
O=C(O)c1sccc1SCc1ccc(Cl)c(Cl)c1 was read as TRPN1 ag 0, TRPML3 ag 0, V1aR counter 22*, OXTR ag 19 and OXTR potentiate -22.
For O=C(COc1ncnc2ccccc12)NC1CCCCC1 the results were V1aR counter 2, OXTR ag 0 and OXTR potentiate -3.
For COc1ccccc1-c1ccc(/C=C2/C=C(C)OC2=O)o1 the results were TRPN1 ag 0, TRPML3 ag 1, V1aR counter 1, OXTR ag 1 and OXTR potentiate -15.
For CCc1ccc(-c2nc(CN3CCC(C(=O)N4CCN(c5ccccc5)CC4)CC3)c(C)o2)cc1 the results were TRPN1 ag 3, TRPML3 ag 4, V1aR counter 34*, OXTR ag 29* and OXTR potentiate -11.
For CCN(CC)c1ccc(/C=C(/C#N)C(=O)NCc2ccccc2)o1 the results were TRPN1 ag 9, TRPML3 ag 14*, V1aR counter 26*, OXTR ag 29* and OXTR potentiate -11.
CC1C/C(=C/c2cccn2C)C(=O)/C(=C/c2cccn2C)C1 (stereo unspecified) was read as TRPN1 ag 1, TRPML3 ag 1, V1aR counter 79*, OXTR ag 58* and OXTR potentiate -23.
`Cc1ccc(C(=O)NNS(=O)(=O)c2ccc(F)cc2)cc1` gave V1aR counter 0, OXTR ag -1 and OXTR potentiate -9.
`CCN1C(=O)c2cccc3c(N)ccc(c23)C1=O` gave V1aR counter 104*, OXTR ag 77* and OXTR potentiate -10.
For COCCCNc1c2c3c(cccc3[nH]c1=O)C(=O)c1ccccc1-2 the results were TRPN1 ag 203*, TRPML3 ag 105*, V1aR counter 533*, OXTR ag 590* and OXTR potentiate -11.
Screening CCN1CCN(c2c(/C=C3\SC(=S)N(Cc4ccco4)C3=O)c(C)c(C#N)c(=O)n2C)CC1 returned TRPN1 ag 2, TRPML3 ag 4, V1aR counter 20*, OXTR ag 14 and OXTR potentiate -10.
N#CCSc1ccc2nc(-c3ccccc3)cn2n1 was read as V1aR counter 0, OXTR ag -1 and OXTR potentiate -16.
Screening Cc1nc(S/C(=C/c2ccc(-c3cc(Cl)ccc3C)o2)C(=O)O)n[nH]1 returned TRPN1 ag 0, TRPML3 ag 0, V1aR counter 0, OXTR ag -1 and OXTR potentiate 4.
O=C(CN(CCc1ccccc1)C(=O)c1csnn1)NCc1ccc(F)cc1 was read as V1aR counter 2, OXTR ag 1 and OXTR potentiate -11.
CCCc1nnc(NC(=O)Cn2c(=O)oc3cc(Br)ccc32)s1 was read as TRPN1 ag 0, TRPML3 ag 2, V1aR counter 32*, OXTR ag 34* and OXTR potentiate -13.
Cn1c(N)c(C(=O)COC(=O)Cc2ccc(Cl)c(Cl)c2)c(=O)n(C)c1=O was read as V1aR counter 3, OXTR ag 5 and OXTR potentiate -7.
`COc1ccc(Br)cc1/C=N/n1nnnc1N` gave V1aR counter -1, OXTR ag 1 and OXTR potentiate -11.
`O=C(c1ccc(NC(=S)NCc2ccc(Cl)cc2)cc1)N1CCCCC1` gave TRPN1 ag 2, TRPML3 ag 1, V1aR counter 21*, OXTR ag 21* and OXTR potentiate -12.
Cc1cccc(N2CCN(C(=O)C3CCN(S(=O)(=O)c4c(C)noc4C)CC3)CC2)c1C was read as V1aR counter 4, OXTR ag 3 and OXTR potentiate -13.

High-throughput results deposited in PubChem BioAssay by The Scripps Research Institute Molecular Screening Center.
